Results from PubChem BioAssay AID809 (SRMLSC, 2007).
Activity calls are given as the source filed them.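 Rule for the calls: active = EC50 for reversing nicotinamide-shortened yeast lifespan at or below a set limit; inactive = EC50 above that limit.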

Tested on: S. cerevisiae DeaD BB579, nicotinamide rescue growth, OD615 48 h
Experiment: BB579 yeast growth restoration under nicotinamide – S. cerevisiae, yeast lifespan extension project, dose response (AID 809)
Method in brief: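 System: S. cerevisiae DeaD strain BB579 / Medium: Glucose-containing restrictive synthetic medium (CSMM-D), shifted from galactose / Schedule: 4 h pre-incubation, 48 h exposure at 30 °C / Technique: optical density at 615 nm (absorbance) / Read-out: culture growth as lifespan proxy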

| Compound | EC50 |
| --- | --- |
| CCOC(=O)/C(=C/c1ccc(OC(=O)c2ccccc2)cc1)C(C)=O | 4.96 µM |
| O=C(NCC1CCCO1)c1c(O)c2ccccc2[nH]c1=O (centres undefined) | > 10 µM (inactive) |
| CCCCCC(=O)N1CCN(CCN=CC2=C(O)CC(c3ccc(OC)c(OC)c3)CC2=O)CC1 (centres undefined) | > 10 µM (inactive) |
| CCCNC(=O)CCC(NS(=O)(=O)c1ccc(C)cc1)C(=O)NCCC (centres undefined) | > 10 µM (inactive) |
| O=C1CC(c2ccc(F)cc2)CC(O)=C1C=NCCN1CCN(C(=O)Nc2ccccc2)CC1 (centres undefined) | 7.09 µM |
| CN1C(=O)C(Cl)(Cl)C(=O)c2ccccc21 | > 10 µM (inactive) |
| CC(=O)Nc1ccc(C(=O)CSc2nnc(-c3ccc(O)cc3)n2CC2CCCO2)cc1 (centres undefined) | > 10 µM (inactive) |
| O=C(/C=C/c1ccccc1)C1C(=O)c2ccccc2C1=O | > 10 µM (inactive) |
| COCCCNc1c2c3c(cccc3[nH]c1=O)C(=O)c1ccccc1-2 | 7.85 µM |
| Cc1cc(C)c(NC(=O)/C(=C/c2ccccc2)c2ccccc2)c(C)c1 | > 10 µM (inactive) |
| CCCCCC1CC1C(=O)N/N=C/c1ccc(N(C)C)cc1 (centres undefined) | > 10 µM (inactive) |
| CCCCC(=Nc1ccc(N)cc1)C1=C(O)C(C(=O)OC)C(C)(C)CC1=O (centres undefined) | 5.51 µM |
| CC1=CS(=O)(=O)CC1Sc1nc2ccccc2[nH]1 (centres undefined) | > 10 µM (inactive) |
| COc1ccc2c(=O)c3c(=O)n(Cc4ccco4)c(-c4ccco4)nc3oc2c1 | 9.69 µM |
| O=C1c2ccccc2C(=O)N1OCc1ccccc1 | > 10 µM (inactive) |
| O=C(N/N=C/c1ccc(F)cc1)c1c(O)c2ccccc2[nH]c1=O | 2.22 µM |
| CCOC(=O)COc1ccccc1/C=C\[N+](=O)[O-] | 1.79 µM |
| Cc1[nH]nc2nc3c(c(OC(=O)c4ccccc4)c12)c(=O)n(C)c(=O)n3C | 1.75 µM |
| CC(C)(C)C(=O)Cn1c(=N)n(Cc2ccccc2)c2ccccc21 | 9.33 µM |
| Cc1cc(N2C(=O)CC(Cc3ccccc3)C2=O)no1 (centres undefined) | > 10 µM (inactive) |
| COc1ccc(C(=O)Nc2ccc(OCc3ccccc3)cc2)cc1[N+](=O)[O-] | > 10 µM (inactive) |
| CN(C)/C=C(/C(=O)c1ccc(Cl)cc1Cl)S(=O)(=O)c1ccccc1 | 5.3 µM |
| CC(C)CN=C(NS(=O)(=O)c1ccccc1)C(Cl)(Cl)Cl | 3.99 µM |
| COc1ccc(NCc2nc3ccccc3n2CCOc2ccccc2)cc1 | 5.29 µM |
| Cc1ccc2[nH]c(=O)c(CN(CCO)Cc3nnnn3CCc3ccccc3)cc2c1 | > 10 µM (inactive) |
| N#C/C(=C\c1ccccc1)C(=O)N(c1ccccn1)C1CCCCC1 | 6.66 µM |

| Compound | EC50 |
| --- | --- |
| COc1ccc(OC)c(NC(=S)N2CCN(C/C=C/c3ccccc3)CC2)c1 | > 10 µM (inactive) |
| O=c1cc(-c2c(F)c(F)c(F)c(F)c2F)oc2c(F)c(F)c(F)c(F)c12 | 5.65 µM |
| Cc1cccc(N2C(=O)C(Oc3ccc(Cl)cc3Cl)C2C=O)c1C (centres undefined) | 6.52 µM |
| O=C(Nc1cccc(Cl)c1)c1ccc2c(=O)n3c(nc2c1)CCCCC3 | 6.59 µM |
| Cn1c(=O)c2c(nc(Br)n2Cc2ccc3ccccc3c2)n(C)c1=O | > 10 µM (inactive) |
| Cc1ccc(-c2ccc(/C=C3\C(=O)ON=C3c3ccccc3)o2)c([N+](=O)[O-])c1 | 6.93 µM |
| CC1=C(C#N)C2C(/C1=N/O)C2(C)C (centres undefined) | > 10 µM (inactive) |
| CC(C)(C)OC(=O)[C@H]1[C@H](c2ccc([N+](=O)[O-])cc2)C2(C(=O)c3ccccc3C2=O)C2c3ccccc3C=NN21 (some centres undefined) | 8.16 µM |
| CCCCNC(=O)/C(C#N)=C/c1cccnc1 | 9.27 µM |
| O=C1c2ccccc2C(=O)N1Cc1nc2ccccc2c(=O)n1-c1ccc(Br)cn1 | 1.67 µM |
| CN=C(SCc1cc2c(cc1Cl)OCO2)c1c(O)n(C)c(=O)n(C)c1=O | 6.46 µM |
| CN1CCN(C(=S)Nc2cc([N+](=O)[O-])ccc2Cl)CC1 | > 10 µM (inactive) |
| COc1ccc(CNC(=O)c2c(O)c3cccc4c3n(c2=O)CCC4)cc1 | > 10 µM (inactive) |
| CCn1c(=O)c2c(O)cc(=O)oc2c2ccccc21 | < 0.078 µM |
| CS(=O)(=O)c1nc(-c2ccco2)cc(C(F)(F)F)n1 | 4.01 µM |
| O=c1c2c3c(sc2ncn1/N=C/c1ccc([N+](=O)[O-])o1)CCCC3 | > 10 µM (inactive) |
| CC(=O)Oc1ccccc1N1C(=O)c2ccc(C(=O)O)cc2C1=O | > 10 µM (inactive) |
| COC(=O)C1=C(N)OC2=C(C(=O)CC(C)(C)C2)C1c1cccs1 (centres undefined) | 8.93 µM |
| O=C1CC(c2ccccc2)CC(O)=C1C=NCCN1CCOCC1 (centres undefined) | 6.42 µM |
| COc1cc(OC)cc(-c2nc3ccccc3c(=O)n2OC(=O)c2ccc(Br)cc2)c1 | 6.14 µM |
| Cc1cc2c(c(=O)n1CCc1ccccc1)C(c1ccco1)C(C#N)=C(N)O2 (centres undefined) | > 10 µM (inactive) |
| CCCn1[nH]cc(SC)c(=O)c1=O | 8.67 µM |
| CN1C(=O)C(C(=O)Nc2ccccc2F)c2ccccc21 (centres undefined) | 9.71 µM |
| COC(=O)c1cc(=O)n(-c2ccccc2)c(=Nc2ccccc2)s1 | > 10 µM (inactive) |
| CCOC(=O)Cc1csc(NC(=O)c2c(O)c3ccccc3n(CC(C)C)c2=O)n1 | 9.63 µM |
| CC(C)c1ccc2occ(-c3nn[nH]n3)c(=O)c2c1 | 6.44 µM |

| Compound | EC50 |
| --- | --- |
| COc1cccc(C(=O)Oc2cc(N)n(S(=O)(=O)c3ccc(C)cc3)n2)c1OC | 9.26 µM |
| CC(c1ccccc1)N1CCn2c(nc3cc(NC(=O)c4cccs4)ccc32)C1 (centres undefined) | 7.15 µM |
| COc1ccc(NC(=S)N2CCN(CCN=CC3=C(O)CC(c4ccccc4)CC3=O)CC2)cc1 (centres undefined) | 7.32 µM |
| COc1cc(C(C[N+](=O)[O-])c2c(-c3ccccc3)cc3ccccn23)cc(OC)c1OC (centres undefined) | > 10 µM (inactive) |
| CC(C)C(C(=O)O)N1C(=O)/C(=C/c2cccn2C)SC1=S (centres undefined) | 8.05 µM |
| Cc1ccc2[nH]c3c(c2c1)CC/C(=C/c1ccccc1)C3=O | > 10 µM (inactive) |
| O=C(CCC1CCCC1)c1c(O)c2ccccc2oc1=O | > 10 µM (inactive) |
| CC(=O)C(C(C)=O)c1c(Cl)c(O)c(O)c2c(C(=O)c3ccccc3)coc12 | > 10 µM (inactive) |
| CCOC(=O)c1c(C)oc2c1c(C(c1cccnc1)N1CCCCC1)c(O)c1ccccc12 (centres undefined) | > 10 µM (inactive) |
| O=C(c1ccccc1)C(CN1CCCC1)c1ccccc1 (centres undefined) | 9.14 µM |
| Cc1c(NC(=O)C(=O)/C=C(/O)c2ccccc2)c(=O)n(-c2ccccc2)n1C | 4.95 µM |
| Cc1cc(C)c(S(=O)(=O)c2ccccc2)c(OC(=O)c2cc(F)c(F)cc2Cl)n1 | 7.24 µM |
| CCc1nnc(NC(=O)c2cccc(S(=O)(=O)N(C)c3ccccc3)c2)s1 | > 10 µM (inactive) |
| COC(=O)c1sc(S(=O)(=O)Nc2ccc(Br)cc2)c(C(=O)OC)c1C | > 10 µM (inactive) |
| CCOc1ccc(NCc2nc3ccccc3n2CCOc2ccccc2)cc1 | 3.28 µM |
| O=C(NC(=S)Nc1nc2c(s1)CSc1ccccc1-2)c1ccccc1 | > 10 µM (inactive) |
| CN(C)C=C1C(=O)N(C2CCCCC2)C(=O)N(C2CCCCC2)C1=O | 6.96 µM |
| CC1=NN(Cc2ccccc2)C(=O)C1C(c1ccccc1)C(C#N)C#N (centres undefined) | > 10 µM (inactive) |
| Cc1ccc2nc(N3C(=O)C(O)=C(C(=O)c4ccco4)C3c3cccs3)sc2c1 (centres undefined) | 6.68 µM |
| CCCCOC(=O)n1c(=O)oc2cc(S(=O)(=O)N3CCCCC3)ccc21 | > 10 µM (inactive) |
| CCCCn1c(=O)c(C(=O)Nc2cnccn2)c(O)c2ccccc21 | 3.01 µM |
| CCCCn1c(/N=C/c2ccccc2NS(=O)(=O)c2ccc(C)cc2)nc2ccccc21 | 3.53 µM |
| Oc1ccc(NCc2ccccc2OCc2ccccc2F)cc1 | > 10 µM (inactive) |
| C=C(C(=O)c1ccccc1)C(C)C(=C)C(=O)c1ccccc1 | 4.62 µM |
| CCc1cc2c(=O)c(Oc3ccccc3)c(C)oc2cc1O | > 10 µM (inactive) |
| CCOc1cc(Br)c(Br)c(C=Nc2ccc(NC(C)=O)cc2)c1O | 5.03 µM |

| Compound | EC50 |
| --- | --- |
| COc1cc(Br)cc(-c2nc3c(c(=O)[nH]c(=O)n3Cc3ccccc3)n2C)c1O | > 10 µM (inactive) |
| CN1CCN(CC(=O)Nc2ccc(Cl)cc2Cl)CC1 | > 10 µM (inactive) |
| COCCCNC(CC(=O)Nc1ccc(OC)cc1OC)C(=O)O (centres undefined) | > 10 µM (inactive) |
| O=C(N/N=C/c1cccc(F)c1)c1c(O)c2ccccc2[nH]c1=O | 3.21 µM |
| CCCCC(=Nc1ccccc1OC)C1=C(O)CC(c2ccccc2)CC1=O (centres undefined) | 4.5 µM |
| O=C(c1ccc(F)cc1)C(CN1CCOCC1)c1ccccc1 (centres undefined) | 1.12 µM |
| COCCOC(=O)/C(=C/c1ccc(OC(=O)c2ccccc2)cc1)C(C)=O | 4.96 µM |
| CCC(=O)Nc1ccccc1Sc1ncnc2scc(-c3ccccc3)c12 | > 10 µM (inactive) |
| Cc1nc(SC(C)C)[nH]c(=O)c1Cc1ccccc1 | > 10 µM (inactive) |
| CC1(C)CC(=O)C2=C(C1)OC1=C(C(=O)CC(C)(C)C1)C2c1ccc(O)cc1O | > 10 µM (inactive) |
| CC(=O)c1c(C)[nH]c(C(=O)OC2CCCCC2=O)c1C (centres undefined) | > 10 µM (inactive) |
| CC1Cc2ccccc2N1C(=O)Cn1cnc2ccccc2c1=O (centres undefined) | 3.18 µM |
| O=C1C(Cl)=C(Nc2ccccc2O)C(=O)N1CCc1ccccc1 | > 10 µM (inactive) |
| O=C(COc1ccc2ccccc2c1)Nc1cccc(C(=O)Nc2ccccc2C(=O)O)c1 | 8.35 µM |
| O=c1c2ccccc2nc(-c2ccc(Cl)c(Cl)c2)n1O | > 10 µM (inactive) |
| Cc1ccnc(-n2c(C)cc(/C=C3\C(=O)NC(=S)N(C)C3=O)c2C)c1 | > 10 µM (inactive) |
| CCCCCCCCn1c(=O)c(C(=O)OCC)c(O)c2ccccc21 | 9.18 µM |
| C=CCn1c(O)c(C(CC)=NCCN2CCOCC2)c(=O)[nH]c1=O | > 10 µM (inactive) |
| O=C1c2ccccc2-c2onc3c(Oc4ccccc4)cc(O)c1c23 | 6.05 µM |
| CCCC(=Nc1ccccc1)C1=C(O)C(C(=O)OC)C(C)(C)CC1=O (centres undefined) | 5.99 µM |
| O=C(c1ccccc1)c1nc2ccccc2[nH]c1=O | > 10 µM (inactive) |
| Cc1cc(C(=O)CN2C(=O)NC(C)(CC(C)C)C2=O)c(C)n1-c1ccc2c(c1)OCO2 (centres undefined) | > 10 µM (inactive) |
| CCOc1ccc(N=Cc2c(O)c3ccccc3oc2=O)cc1 | > 10 µM (inactive) |
| Cc1c(NC(=O)C(=O)/C=C(\O)c2ccc(Cl)cc2)c(=O)n(-c2ccccc2)n1C | 3.19 µM |
| CCC1CCCCN1S(=O)(=O)c1ccc(S(=O)(=O)N(Cc2cccs2)C2CC2)cc1 (centres undefined) | > 10 µM (inactive) |
| Nc1sc(-c2ccccc2)cc1C(=O)O | > 10 µM (inactive) |
